One assay deals with PBMC. Put plainly: Inhibition of mmLDL-stimulated apoptosis in human PBMC assessed as apoptotic cells at 2 uM preincubated for 30 mins followed by mmLDL stimulation measured after 4 hrs by YO-PRO-1/Hoechst 33342 staining based assay (reference value: 100%). Format: functional. Set-up: scale not given: the % may be the effect or the level left. A digest of the protocol:
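PBMC pre-incubated 30 min with 2 μM compound, then stimulated with mmLDL (27 μg/mL; line 5) or TNFalpha (3 ng/mL; line 1) for 4 h. Apoptotic cells stained with YO-PRO-1 and all cells with Hoechst 33342. Each plate had control, stimulus, compound alone and compound plus stimulus; n = 3. Values are on a 0% (untreated control, corrected for spontaneous apoptosis) to 100% (stimulus alone) scale; means ± SE.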

In assay [1] the target is T1, Acid ceramidase (Homo sapiens) (UniProt Q13510).
T1 sequence (whole entry): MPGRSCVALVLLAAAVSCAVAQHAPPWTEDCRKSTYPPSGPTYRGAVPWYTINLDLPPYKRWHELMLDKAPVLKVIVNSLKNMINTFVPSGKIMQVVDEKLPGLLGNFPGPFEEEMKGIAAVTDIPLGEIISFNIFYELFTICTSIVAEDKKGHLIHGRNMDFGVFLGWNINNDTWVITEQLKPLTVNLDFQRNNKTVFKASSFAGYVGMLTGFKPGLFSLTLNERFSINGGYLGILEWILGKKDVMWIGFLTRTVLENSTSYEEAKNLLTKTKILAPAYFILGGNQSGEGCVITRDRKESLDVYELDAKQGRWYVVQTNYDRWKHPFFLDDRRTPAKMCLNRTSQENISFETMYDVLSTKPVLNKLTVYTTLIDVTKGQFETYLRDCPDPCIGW
Put plainly: Inhibition of TNFalpha-stimulated acid ceramidase in human PBMC assessed as ratio of C24:1-ceramide/lipid phosphate level at 10 uM preincubated for 30 mins followed by TNFalpha stimulation measured after 4 hrs by HPLC method (reference value: 3.05). The format is cell-based. A digest of the protocol: (§1)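 Human macrophages from primary culture were preincubated 30 min with 10 µM compound. They were then stimulated 4 h with mmLDL (54 µg/mL), TNFalpha (3 ng/mL) or exogenous C6-ceramide (10 µM), or left unstimulated. Individual ceramide species (C16 and C24:1) were quantified in the cell lipid extracts.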

In assay [2] the target is T1, Acid ceramidase (Homo sapiens). Put plainly: Inhibition of acid ceramidase in human PBMC assessed as ratio of C24:1-ceramide/lipid phosphate level at 10 uM incubated for 30 mins measured after 4 hrs by HPLC method. The format is cell-based. The method in brief: as §1
In assay [3] the test system is MONO-MAC-6. Put plainly: Upregulation of FCGR2B mRNA expression level in LPS-stimulated human MONO-MAC-6 cells preincubated for 30 mins followed by LPS stimulation measured after 4 hrs by qRT-PCR analysis relative to control. The format is functional. Background: In qPCR the cycle at which signal appears reflects the starting amount.
The test system of assay [4] is MONO-MAC-6. Put plainly: Upregulation of CCL4 mRNA expression level in LPS-stimulated human MONO-MAC-6 cells at 5 uM preincubated for 30 mins followed by LPS stimulation measured after 4 hrs by oligonucleotide array hybridization assay (reference value: 18.52). Format: functional.
Assay [5] deals with MONO-MAC-6. Put plainly: Upregulation of CCL4 mRNA expression level in LPS-stimulated human MONO-MAC-6 cells at 5 uM preincubated for 30 mins followed by LPS stimulation measured after 6 hrs by oligonucleotide array hybridization assay (reference value: 6.37). Format: functional.
The test system of assay [6] is MONO-MAC-6. As to the kind of experiment: Upregulation of CCL20 mRNA expression level in LPS-stimulated human MONO-MAC-6 cells at 5 uM preincubated for 30 mins followed by LPS stimulation measured after 2 hrs by oligonucleotide array hybridization assay (reference value: 2.87). Format: functional.
The test system of assay [7] is MONO-MAC-6. Put plainly: Downregulation of PTX3 mRNA expression level in human MONO-MAC-6 cells at 5 uM incubated for 30 mins measured after 4 hrs by oligonucleotide array hybridization assay relative to control. Format: functional. A digest of the protocol:
(§2)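 Total RNA was isolated, transcribed and labeled with DY-647 dye, then co-hybridized with DY-548-labeled cDNA from untreated cells on an inflammation oligonucleotide chip (780 gene probes). Differential expression >1.5 was taken as significant.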

Assay [8] relates to MONO-MAC-6. As to the kind of experiment: Upregulation of CXCL10 mRNA expression level in human MONO-MAC-6 cells at 5 uM incubated for 30 mins measured after 1 hr by oligonucleotide array hybridization assay relative to control. Format: functional.
In assay [9] the test system is MONO-MAC-6. As to the kind of experiment: Downregulation of CXCL10 mRNA expression level in human MONO-MAC-6 cells at 5 uM incubated for 30 mins measured after 4 hrs by oligonucleotide array hybridization assay relative to control. Format: functional. A digest of the protocol: as §2
The subject of assay [10] is MONO-MAC-6. As to the kind of experiment: Downregulation of CXCL10 mRNA expression level in human MONO-MAC-6 cells at 5 uM incubated for 30 mins measured after 6 hrs by oligonucleotide array hybridization assay relative to control. The format is functional. A digest of the protocol:
as §2

Assay [11] concerns MONO-MAC-6. As to the kind of experiment: Upregulation of CXCL2 mRNA expression level in human MONO-MAC-6 cells at 5 uM incubated for 30 mins measured after 2 hrs by oligonucleotide array hybridization assay relative to control. The format is functional.
For assay [12], the system named is MONO-MAC-6. Put plainly: Upregulation of PTGS2 mRNA expression level in human MONO-MAC-6 cells at 5 uM incubated for 30 mins measured after 2 hrs by oligonucleotide array hybridization assay relative to control. The format is functional.
The test system of assay [13] is MONO-MAC-6. As to the kind of experiment: Upregulation of PTGS2 mRNA expression level in human MONO-MAC-6 cells at 5 uM incubated for 30 mins measured after 4 hrs by oligonucleotide array hybridization assay relative to control. The format is functional.
The test system of assay [14] is MONO-MAC-6. Put plainly: Upregulation of ICAM1 mRNA expression level in human MONO-MAC-6 cells at 5 uM incubated for 30 mins measured after 1 hr by oligonucleotide array hybridization assay relative to control. The format is functional.
Assay [15] concerns MONO-MAC-6. As to the kind of experiment: Downregulation of ICAM1 mRNA expression level in human MONO-MAC-6 cells at 5 uM incubated for 30 mins measured after 2 hrs by oligonucleotide array hybridization assay relative to control. Format: functional. The method in brief:
as §2

Assay [16] deals with MONO-MAC-6. As to the kind of experiment: Downregulation of CXCL2 mRNA expression level in human MONO-MAC-6 cells at 5 uM incubated for 30 mins measured after 2 hrs by qRT-PCR method relative to control. The format is functional.
The subject of assay [17] is MONO-MAC-6. As to the kind of experiment: Upregulation of CXCL2 mRNA expression level in LPS-stimulated human MONO-MAC-6 cells at 5 uM preincubated for 30 mins followed by LPS stimulation measured after 4 hrs by qRT-PCR method (reference value: 16.41). Format: functional.
In assay [18] the test system is MONO-MAC-6. As to the kind of experiment: Downregulation of IL-6 mRNA expression level in LPS-stimulated human MONO-MAC-6 cells at 5 uM preincubated for 30 mins followed by LPS stimulation measured after 1 hr by qRT-PCR method (reference value: 1). The format is functional.
In assay [19] the test system is MONO-MAC-6. Put plainly: Upregulation of IL23A mRNA expression level in LPS-stimulated human MONO-MAC-6 cells at 5 uM preincubated for 30 mins followed by LPS stimulation measured after 1 hr by qRT-PCR method (reference value: 1.10). The format is functional.
Assay [20] relates to MONO-MAC-6. Put plainly: Downregulation of IL23A mRNA expression level in human MONO-MAC-6 cells at 5 uM incubated for 30 mins measured after 2 hrs by qRT-PCR method relative to control. The format is functional.
For assay [21], the system named is MONO-MAC-6. Put plainly: Upregulation of IL23A mRNA expression level in LPS-stimulated human MONO-MAC-6 cells at 5 uM preincubated for 30 mins followed by LPS stimulation measured after 4 hrs by qRT-PCR method (reference value: 10.78). Format: functional.
The test system of assay [22] is MONO-MAC-6. Put plainly: Downregulation of IL23A mRNA expression level in human MONO-MAC-6 cells at 5 uM incubated for 30 mins measured after 6 hrs by qRT-PCR method relative to control. Format: functional.

We go through 1 molecule from ChEMBL document CHEMBL4152184, “NB 06: From a simple lysosomotropic aSMase inhibitor to tools for elucidating the role of lysosomes in signaling apoptosis and LPS-induced inflammation” (Eur J Med Chem, 2018).

Turning to `COc1ccc(CCN(C)CCCn2c3ccccc3c3ccccc32)cc1`, in the assay with PBMC, the Activity was 33 - 49%. Besides, the Ratio was 1.28 in assay [1] and 8.71 in assay [2]. The “fold change (FC)” value stood at 2.93 in the assay on MONO-MAC-6 [3]; 8.04 in the assay with MONO-MAC-6 [4]; 1.16 in the assay with MONO-MAC-6 [5]; 2.7 with MONO-MAC-6 [6]; 1.93 in the assay on MONO-MAC-6 [7]; 1.11 in the assay with MONO-MAC-6 [8]. The “fold change (FC)” value in the assay with MONO-MAC-6 [9] is recorded as 2.08; in the assay on MONO-MAC-6 [10] it was 6.7; in the assay with MONO-MAC-6 [11], 1.11; in the assay on MONO-MAC-6 [12] it was 2.08; in the assay with MONO-MAC-6 [13], 1.17; with MONO-MAC-6 [14] it was 1.1. The “fold change (FC)” value with MONO-MAC-6 [15] is 1.28; with MONO-MAC-6 [16], 1.27; in the assay on MONO-MAC-6 [17], 8.28; in the assay with MONO-MAC-6 [18] it was 1.17; with MONO-MAC-6 [19], 1.03; in the assay with MONO-MAC-6 [20], 1.24. Further, the “fold change (FC)” value with MONO-MAC-6 [21] stood at 1.71; in the assay with MONO-MAC-6 [22] it was 1.72.
